Assay results from ChEMBL document CHEMBL1268997, “Synthesis and biological evaluation of 3-substituted-benzofuran-2-carboxylic esters as a novel class of ischemic cell death inhibitors” (Bioorg Med Chem Lett, 2010).

Key:
[1] = test system: H9c2; experiment: Cytoprotective activity against OGD-induced ischemic cell death in rat H9c2 cells assessed as cell death at 10 uM for 30 mins by DAPI analysis; format: functional
Summary of the method: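 H9c2 rat heart cells grown in DMEM with 10% FBS and penicillin/streptomycin at 37 °C in 5% CO2. Compound added 30 min before and during oxygen-glucose deprivation. Cells fixed with 0.5% Triton X-100 in PBS for 15 min, then DAPI-stained. Nuclei counted by fluorescence microscopy in three random fields of at least 300 cells to give % dead cells. Mean ± SEM.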

[2] = test system: H9c2; experiment: Cytoprotective activity against OGD-induced ischemic cell death in rat H9c2 cells assessed as cell death at 10 uM for 30 mins by LDH release assay; format: functional
Summary of the method: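 H9c2 rat heart cells grown in DMEM with 10% FBS and penicillin/streptomycin at 37 °C in 5% CO2. Pretreated with compound for 30 min, then kept on compound during oxygen-glucose deprivation. Cell death read as LDH released, expressed as a percentage of LDH released by full lysis with 0.1% Triton X-100. Mean ± SEM; Student's t-test.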

[3] = Cytoprotective activity against OGD-induced ischemic cell death in Sprague-Dawley rat primary cardiac myocytes assessed as inhibition of cell death treated for 6 hrs by counting DAPI-stained nuclei; details: Cardiac muscle cell

Structure (SMILES)	Activity [1] [%]	Activity [2] [%]	EC50 [3] [nM]
COC(=O)c1oc2ccccc2c1NC(=O)CSc1ccc(N)cc1	16.54	40.15	–
COC(=O)c1oc2cccc(Cl)c2c1NC(=O)CSc1ccc(Br)cc1	8.94	35.48	630
COC(=O)c1oc2cccc(Cl)c2c1NC(=O)CCSc1ccccn1	7.02	29.46	557
COC(=O)c1oc2ccccc2c1NC(=O)CSc1ccc(Br)cc1	10.59	32.39	778
COC(=O)c1oc2ccccc2c1NC(=O)CSc1cccc(Br)c1	16.85	39.51	–
COC(=O)c1oc2ccccc2c1NC(=O)CSc1ccc(OC)cc1	9.73	40.34	752
COC(=O)c1oc2ccccc2c1NC(=O)CSc1ccccc1Br	13.63	41.01	–
COC(=O)c1oc2ccccc2c1NC(=O)CNc1ccccc1	21.04	62.76	–
COC(=O)c1oc2ccccc2c1NC(=O)CNc1ccc(Br)cc1	22.37	60.32	–
COC(=O)c1oc2ccccc2c1NC(=O)COc1ccc(Br)cc1	13.17	36.17	1180
COC(=O)c1oc2ccccc2c1NC(=O)CSc1ccccc1	15.97	40.93	–
COC(=O)c1oc2ccccc2c1NC(=O)CCc1ccccc1	15.94	38.72	–
COC(=O)c1oc2ccccc2c1NC(=O)CCSc1ccccn1	11.55	36.07	929
COC(=O)c1oc2ccccc2c1NC(=O)CSc1ccc(C)cc1	21.57	56.39	–
COC(=O)c1oc2ccccc2c1NC(=O)CSc1ccc([N+](=O)[O-])cc1	6.18	30.21	532
COC(=O)c1sc2ccccc2c1NC(=O)CSc1ccc(Br)cc1	13.92	41.31	–
COC(OC)[C@@]1(C)Oc2ccc(N)cc2[C@@H](N/C(=N/Cc2ccccc2)NC#N)[C@@H]1O	15.54	43.33	1110
